Screening results (PubChem)
ATG4B inh – blocks human ATG4B protease cleavage of LC3 substrate. inhibition, % at 8.33 µM. AID 504462. ATG4B cleavage of LC3-PLA2, NBD-HPC fluorescence, 1 h. Q9Y4P1. hit rate 0.51% among 340,000; in the data active = inhibition above about 40%
PRMT1 inh – inhibitors of human PRMT1. Q99873. recombinant PRMT1, activity-based probe fluorescence polarization. inhibition, % at 2.79 µM. hit rate 1.3% among 370,000;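 active = inhibition above about 21% made by adding two undisclosed values, limit read from the data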
HTRA1 inh – HTRA1 (human) protease inhibition; recombinant HTRA1, FP-rhodamine activity-based probe, fluorescence polarization; Q92743; hit rate 0.5% among 340,000; inhibition, % at 5.96 µM; AID 504803; in the data active = inhibition above about 36%;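 note: 0% = enzyme with DMSO and 100% = wells lacking enzyme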
SIAE primary – blocks human sialic acid acetylesterase; SIAE FP-Rh probe binding, fluorescence polarization; AID 1053197; inhibition, % at 9.66 µM; hit rate 0.69% among 370,000;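 active = inhibition above a cutoff: mean of compounds within the control limits plus 3 SD of those, cut at about 17% in these data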;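 note: 0% = plate median of compound wells and 100% = probe without SIAE protein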
ABHD4 inh – inhibitors of mouse ABHD4; hit rate 0.54% among 370,000; Q8VD66; inhibition, % at 8.92 µM; purified mABHD4, FP-Rh probe fluorescence polarization;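 active = inhibition exceeding the mean over every tested compound plus 3 SD, cut at about 30% in these data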;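 note: 0% = plate median of compound wells and 100% = S159A mutant with DMSO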
Target sequence (Q8VD66 whole entry, looked up): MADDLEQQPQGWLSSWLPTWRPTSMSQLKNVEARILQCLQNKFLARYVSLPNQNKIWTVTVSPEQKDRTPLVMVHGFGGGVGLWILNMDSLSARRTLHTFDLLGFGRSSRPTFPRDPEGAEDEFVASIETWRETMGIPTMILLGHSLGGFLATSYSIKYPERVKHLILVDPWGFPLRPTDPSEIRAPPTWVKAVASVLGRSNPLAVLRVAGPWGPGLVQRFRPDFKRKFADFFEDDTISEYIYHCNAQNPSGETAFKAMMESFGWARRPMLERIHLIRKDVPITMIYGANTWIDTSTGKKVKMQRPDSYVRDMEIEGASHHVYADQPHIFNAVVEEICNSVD
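assay system = mABHD4 protein | compound dosing = single nominal dose of 8.92 µM, 0.89% DMSO final | read-out basis = percent inhibition of probe binding, normalized to plate controls | schedule = Enzyme–compound pre-incubation 45 min, then probe 60 min, both 25 °C | detection = fluorescence polarization, excitation 525 nm, emission 598 nm, BODIPY TMR filters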
TCR CD3 inh – human TCR-CD3 binding inhibition; hit rate 0.37% among 360,000; inhibition, % at 9.4 µM; TAMRA-labeled TCR probe fluorescence, biochemical; in the data active = inhibition above about 19%;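 note: recombinant mutant TCR 2C K166C tagged with TAMRA read by polarization; 0% = receptor in buffer alone and 100% = receptor with positive control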
SIAE inh conf – human SIAE inhibition, confirmation | shares compounds with SIAE primary | SIAE FP-Rh activity-based probe, fluorescence polarization | inhibition, % at 9.66 µM | hit rate 13% among 2,300 | AID 1117263;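 active = mean inhibition of the replicates above the hit cutoff set in the primary screen, cut at about 17% in these data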;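 note: 0% = SIAE with DMSO and probe and 100% = probe without SIAE; inhibitors lower polarization as more probe stays unbound to SIAE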
Starred values were filed as active, the others as inactive; · = no result shown. In the library only some 2.9% were active in any assay of this set; here they are far more common.

SMILES | ATG4B inh | PRMT1 inh | HTRA1 inh | SIAE primary | ABHD4 inh | TCR CD3 inh | SIAE inh conf
COC(=O)C1=C(C(=O)OC)C2(OC1c1ccccc1C)C(=O)c1ccccc1C2=O (configuration not stated) | -21 | -1 | -5 | 19* | -3 | 2 | -7
Cn1ccnc1C(=O)O[C@@H]1CCC[C@@]2(C(=O)N(Cc3ccccc3)c3ccccc32)[C@H]1NC(=O)CCc1ccccc1 | · | -3 | · | -5 | -1 | · | ·
Cc1cccc[n+]1C1C(c2ccc([N+](=O)[O-])cc2)C(C#N)=C(C(=C=[N-])C#N)NC1(O)C1CC1 (configuration not stated) | 5 | 6 | 14 | 40* | 10 | -12 | 0
O=C(NN=Cc1cc(Cl)ccc1[N+](=O)[O-])c1cccc2ccccc12 | -9 | 6 | -2 | 2 | -4 | 4 | ·
CC1(C)CC(=O)C2=C(C1)N(c1ccc(F)cc1)C(N)=C(C#N)C2c1cccs1 (configuration not stated) | 6 | 0 | -14 | 31* | -6 | -5 | -4
CN1CCc2cc(O)c(O)cc2C(c2ccccc2)C1 (configuration not stated) | 1 | 14 | 4 | 6 | 7 | 7 | ·
COc1cc2ccccc2nn1 | -4 | 1 | 3 | -1 | 2 | -11 | ·
CN(C)S(=O)(=O)c1ccc(SCC(=O)N2CC(=O)Nc3ccccc32)nc1 | 2 | 1 | 7 | 17* | 2 | -4 | -3
Cc1ccc(C)c(NC(=O)Cn2nnc(-c3ccncc3)n2)c1 | · | 4 | · | 0 | -1 | · | ·
O=C(O)c1cn(-c2ccc(F)c(F)c2)c2c(F)c(F)c(F)c(F)c2c1=O | 13 | 3 | -5 | 20* | 2 | 6 | 2
COc1cccc(NC(=S)N/N=C2\CC(C)(C)Oc3ccc(O)cc32)c1 | -25 | -3 | 2 | 36* | 9 | -2 | 21*
O=C(CCN1CCc2ccccc2C1)c1ccc2c(c1)OCCO2 | -3 | · | 4 | · | · | · | ·
CN(c1ccc(OCC(=O)OCC(=O)Nc2ccc([N+](=O)[O-])cc2)cc1)S(=O)(=O)c1cccs1 | -17 | 4 | -8 | 40* | 5 | 2 | 26*
Cc1c(NC(=S)NC(=O)C(c2ccccc2)c2ccccc2)cccc1C(=O)O | 2 | -1 | -1 | 17* | 4 | 2 | -4
COc1ccc(N2CSC3=C(C#N)C(c4cccs4)CC(=O)N3C2)cc1 (configuration not stated) | -4 | 3 | 4 | 1 | 5 | 0 | ·
O=C(Nc1nnc(C(F)(F)F)s1)c1c(F)cccc1F | -7 | 0 | -1 | 32* | 4 | 0 | -4
Cc1cc(N/N=C/c2ccc(O)cc2O)nc(N2CCOCC2)n1 | -3 | 1 | -2 | 10 | 2 | 1 | ·
COc1cc(NC(=O)[C@@H](Cc2ccccc2)NC(=O)[C@H]2O[C@@H](n3ccc(N)nc3=O)[C@H](O)[C@@H]2O)cc(OC)c1OC | · | 4 | · | 45* | -1 | 3 | 46*
CCOC(=O)[C@@]12CCCC=C1N(CCc1ccc(Cl)cc1)C(=O)[C@H]2CC(=O)N1CCCCC1 | · | -5 | · | 7 | 7 | · | ·
C=CCN1C(=O)[C@@H](CC(=O)NCCC(C)C)[C@]2(C(=O)OC)CCCCC=C12 | · | -4 | · | 3 | -3 | · | ·
Cc1c(Br)c([N+](=O)[O-])nn1CCCC(=O)Nc1sc2c(c1C#N)CCC2 | 30 | 6 | -8 | -4 | 5 | -3 | ·
CCn1cc(C(=O)N2CCN(c3ccc(F)cc3)CC2)c(=O)c2ccc(C)nc21 | · | -1 | · | 1 | 3 | · | ·
Cc1cccc(C)c1NC(=O)[C@H]1CC(=O)O[C@@H]1c1ccccc1 | · | 0 | · | -2 | -2 | · | ·
COc1cccc(NC(=O)Nc2nc(-c3ccc(OC)c(OC)c3)cs2)c1 | -15 | -3 | 3 | 34* | 8 | 2 | -6
COC(=O)[C@]12C[C@H](CC(=O)N3CCOCC3)C(=O)N(Cc3ccc4c(c3)OCO4)C1=C[C@H](COCc1ccccc1)O[C@@H]2C | · | 5 | · | 0 | 3 | 1 | ·
SMILES | ATG4B inh | PRMT1 inh | HTRA1 inh | SIAE primary | ABHD4 inh | TCR CD3 inh | SIAE inh conf
O=C(Nc1ccccc1Oc1ccccc1)c1cc([N+](=O)[O-])ccc1Cl | 3 | 2 | -13 | 6 | -11 | -3 | ·
CCOC(=O)N1CCC(NC(=O)C2CCN(C(=O)N3CC(C)Oc4ccccc43)CC2)CC1 (configuration not stated) | -3 | 0 | 0 | 20* | 0 | -6 | -5
CN=c1scc(-c2ccccc2F)n1/N=C/c1ccc[nH]1 | 7 | 7 | 27 | -3 | -1 | -10 | ·
COc1ccc(CN(C)C(=O)[C@@H](Cc2ccccc2)NC(=O)[C@H]2O[C@@H](n3ccc(N)nc3=O)[C@H](O)[C@@H]2O)cc1OC | · | -2 | · | 48* | -2 | -5 | 53*
CCOc1ccc(CNc2ccc3c(c2)ncn3C(C)(C)C)cc1 | 9 | 1 | 4 | 22* | 0 | 9 | -2
Cc1cc(C)nc(SCc2ccc(C(=O)N/N=C/c3cccc(O)c3O)cc2)n1 | -7 | 1 | 5 | 43* | 17 | 12 | -16
O=c1c2c(n3nnnc3n1Cc1ccc(Cl)cc1)-c1ccccc1CC21CCCC1 | · | 1 | · | 0 | -5 | · | ·
Cc1cccc(NC(=S)N/N=C/c2c[nH]c3ccccc23)c1 | 23 | 4 | 25 | 32* | 8 | 1 | 28*
Cc1cccc(N(CC(=O)N2CCCC2)S(=O)(=O)c2ccccc2)c1C | -9 | 1 | 1 | 22* | 1 | -12 | 0
CC(C)N(C(=O)Cn1c(=O)oc2ccccc21)c1ccccc1 | 2 | -3 | 2 | 22* | -3 | 12 | -2
Cc1cccc(NC(=S)N/N=C2\CC(C)(C)Oc3ccc(O)cc32)c1 | 3 | 1 | 7 | 41* | 28 | -2 | 17
CC1=C(C(=O)Nc2cc(C(=O)N3CCN(c4ccc(Cl)cc4)CC3)ccc2C)SCCO1 | · | 3 | -5 | 19* | 8 | 2 | -1
Cc1ccccc1N=C1SCCN1C(=O)CN1C(=O)NC2(CCCC2)C1=O | 2 | -1 | -1 | 5 | 0 | 4 | ·
Oc1c(C(c2ccccn2)N2CCC(Cc3ccccc3)CC2)cc(Cl)c2cccnc12 (configuration not stated) | 15 | -6 | · | 12 | 14 | 3 | ·
COc1ccc(N2C(=O)C3CC(C)=C(C)CC3C2=O)c(OC)c1 (configuration not stated) | 0 | 3 | 0 | 6 | -6 | 1 | ·
O=c1oc2ccccc2cc1-c1nc2ccccc2o1 | -4 | -2 | -7 | -6 | 4 | -7 | ·
CCOC(=O)c1ccc2c(c1)n(CC)c(/C=C/Nc1ccccc1)[n+]2CC | 16 | -6 | -1 | 18* | 2 | -6 | 5
NC(=O)CC(NC(=O)Cc1ccc(Cl)cc1)c1ccc(NC2CCCCC2)c([N+](=O)[O-])c1 (configuration not stated) | -3 | -2 | -2 | 20* | -2 | -4 | -8
CCCC(C(=O)NC1CCCC1)N(Cc1ccc2c(c1)OCO2)C(=O)c1snc(C(N)=O)c1N (configuration not stated) | 0 | -3 | -1 | 24* | 1 | 3 | 3
Cc1nc(N2CCN(c3ccccn3)CC2)c2c(C)c(C(=O)Nc3c(C)cc(Br)cc3C)sc2n1 | 2 | 0 | -8 | 17* | -10 | 6 | -19
CCN(CC)c1ccc(NC(=O)c2ccc3c(c2)OCO3)c(C)c1 | -4 | -5 | 1 | 20* | 3 | 2 | -5
